A short description of series [1]: Half life of the compound at pH 7.4 at 37 degC by solution stability test. It counts as physicochemical. The note with it: buffer. The essentials:
(§1)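 Chemical stability in aqueous solution at 37 °C, at pH 1.0 or pH 7.4. Half-life determined for each condition, in hours.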

A short description of series [2]: Half life of the compound at pH 1 at 37 degC by solution stability test. The series is classed as physicochemical. The note with it: buffer. The essentials: as §1
Series [3] in a line: Aqueous solubility of the compound at pH 6.5. It counts as physicochemical.
Series [4] is described as follows: Aqueous solubility of the compound at pH 1. The series is classed as physicochemical.
The nature of series [5]: Half life of the compound at pH 7.5 at 25 degC by solution stability test. The series is classed as physicochemical. The note with it: buffer.
Series [6] can be described thus: Aqueous solubility of the compound at pH 3.1. The series is classed as physicochemical.
Series [7] deals with Rattus norvegicus. Put plainly: Tmax in rat assessed as parent compound BMS-582949 at 14.2 mg/kg, po administered in 1:1 PEG 300/water as vehicle. The series is classed as ADME, organism-based. More on the design: dose 14.2 mg/kg, route oral. The note with it: in vivo. The essentials:
(§2)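 Oral dosing to rats as a solution in 1:1 PEG 300/water. Prodrug given at 14.2 mpk (equivalent to 10 mpk of parent); parent given at 10 mpk. Plasma levels of the parent drug measured over 24 h, giving Cmax, Tmax and AUC0–24h. The prodrug itself was also monitored in plasma.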

A short description of series [8]: Aqueous solubility of the compound at pH 4.6. It counts as physicochemical.
Series [9] concerns Rattus norvegicus. The experiment in a line: AUC (0 to 24 hrs) in rat assessed as parent compound BMS-582949 at 14.2 mg/kg, po administered in 1:1 PEG 300/water as vehicle. The series is classed as ADME, organism-based, Plasma. The note with it: in vivo. Further details: time < 24 hr, dose 14.2 mg/kg, route oral. The essentials:
as §2

Series [10] has as its system Rattus norvegicus. The experiment in a line: AUC (0 to 24 hrs) in rat assessed as parent compound BMS-582949 at 142 mg/kg, po administered in 0.75% methocel vehicle as suspension. It counts as ADME, organism-based, Plasma. Further details: time < 24 hr, dose 142 mg/kg, route oral. The note with it: in vivo. The essentials:
(§3)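 Oral dosing to rats as a methocel suspension. Prodrug given at 142 mpk (equivalent to 100 mpk of parent); parent given at 100 mpk. Parent drug measured in plasma over 24 h, giving Cmax, Tmax and AUC0–24h. The prodrug itself was also monitored in plasma.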

The test system of series [11] is Rattus norvegicus. Put plainly: Tmax in rat assessed as parent compound BMS-582949 at 142 mg/kg, po administered in 0.75% methocel vehicle as suspension. It counts as ADME, organism-based. Further details: dose 142 mg/kg, route oral. The note with it: in vivo. The gist of the method: as §3
Series [12] concerns Rattus norvegicus. The experiment in a line: Cmax in rat assessed as parent compound BMS-582949 at 142 mg/kg, po administered in 0.75% methocel vehicle as suspension. The series is classed as ADME, organism-based. Further details: dose 142 mg/kg, route oral. The note with it: in vivo. The essentials:
as §3

The subject of series [13] is Rattus norvegicus. The experiment in a line: Cmax in rat assessed as parent compound BMS-582949 at 14.2 mg/kg, po administered in 1:1 PEG 300/water as vehicle. The series is classed as ADME, organism-based. More on the design: dose 14.2 mg/kg, route oral. The note with it: in vivo. The gist of the method: as §2
A short description of series [14]: AUC (0 to 24 hrs) in rat at 10 mg/kg, po administered with 1:1 PEG 300/water as vehicle. It counts as ADME, organism-based. More on the design: time < 24 hr, dose 10 mg/kg, route oral. The note with it: plasma. The essentials:
as §2

Series [15] is described as follows: Tmax in rat at 100 mg/kg, po administered in 0.75% methocel vehicle as suspension. It counts as ADME, organism-based. More on the design: dose 100 mg/kg, route oral. The note with it: in vivo. The essentials:
as §3

Series [16] can be described thus: Cmax in rat at 10 mg/kg, po administered with 1:1 PEG 300/water as vehicle. Further details: dose 10 mg/kg, route oral. The series is classed as ADME, organism-based. The note with it: in vivo. The gist of the method: as §2
A short description of series [17]: AUC (0 to 24 hrs) in rat at 100 mg/kg, po administered in 0.75% methocel vehicle as suspension. Further details: time < 24 hr, dose 100 mg/kg, route oral. It counts as ADME, organism-based. The note with it: plasma. The gist of the method: as §3
Series [18] in a line: Cmax in rat at 100 mg/kg, po administered in 0.75% methocel vehicle as suspension. The series is classed as ADME, organism-based. Further details: dose 100 mg/kg, route oral. The note with it: in vivo. The essentials: as §3
A short description of series [19]: Tmax in rat at 10 mg/kg, po administered with 1:1 PEG 300/water as vehicle. It counts as ADME, organism-based. Further details: dose 10 mg/kg, route oral. The note with it: in vivo. The essentials: as §2

Molecules are shown by their SMILES. ≈ marks a conversion by molar mass, not a printed value.

The term half-life denotes the time in which the quantity being followed falls by half. For the compound `CCCNC(=O)c1cn2ncnc(Nc3cc(C(=O)N(C(=O)OCOP(=O)(O)O)C4CC4)ccc3C)c2c1C`, the half-life in series [1] was < 0.25 h; in series [2] it was 20.5 h.

Usually solubility stands for the dissolved amount per volume that the medium holds. Higher therefore signals much dissolved substance. Regarding `CCCNC(=O)c1cn2ncnc(Nc3cc(C(=O)N(C(=O)OCOC(=O)/C=C/C(=O)O)C4CC4)ccc3C)c2c1C`, the results for the half-life in series [1] and in series [2] were 21.8 h and 34.5 h, respectively. Moreover, the solubility in series [3] worked out at 1570 µg/mL (≈ 2710 µM); in series [4], 166 µg/mL (≈ 287 µM).

For `CCCNC(=O)c1cn2ncnc(N(C(=O)OCOC(=O)/C=C/C(=O)O)c3cc(C(=O)NC4CC4)ccc3C)c2c1C`, the half-life in series [1] is 14.6 h; in series [2], 129 h. Further, the solubility in series [3] came out at 1150 µg/mL (≈ 1990 µM); in series [4], 8 µg/mL (≈ 13.8 µM).

Take `O=C(OCOP(=O)(O)O)OC1Cc2ccccc2C1`: the half-life in series [5] turned out to be 0.967 h.

Take `CCCN(C(=O)OCOC(=O)[C@H](C)N)C(=O)c1cn2ncnc(Nc3cc(C(=O)NC4CC4)ccc3C)c2c1C.Cl.Cl`: the half-life in series [1] was < 0.25 h; in series [2] it was 3.2 h.

Take `CCCNC(=O)c1cn2ncnc(N(C(=O)OCOP(=O)(O)O)c3cc(C(=O)NC4CC4)ccc3C)c2c1C`: the results for the half-life in series [1] and in [2] were < 0.25 h and 8.5 h, respectively.

Turning to `CCCN(C(=O)OCOP(=O)(O)O)C(=O)c1cn2ncnc(Nc3cc(C(=O)NC4CC4)ccc3C)c2c1C`, the half-life in [1] was < 0.25 h; in [2] it was 26.8 h.

With `CCCNC(=O)c1cn2ncnc(N(C(=O)OCOC(=O)[C@H](C)N)c3cc(C(=O)NC4CC4)ccc3C)c2c1C.Cl.Cl`, the half-life was < 0.25 h in series [1] and 3.2 h in [2].

Broadly, the Tmax is the time at which the peak concentration occurs. For orientation: AUC means concentration integrated over time. One may read the Cmax as the highest concentration seen after dosing. Consider `CCCN(C(=O)OCOC(=O)/C=C/C(=O)O)C(=O)c1cn2ncnc(Nc3cc(C(=O)NC4CC4)ccc3C)c2c1C`, for which the solubility was determined as 105 µg/mL (≈ 181 µM) in series [6], 367 µg/mL (≈ 634 µM) in series [8], 883 µg/mL (≈ 1530 µM) in series [3] and 1180 µg/mL (≈ 2040 µM) in series [4]. Further, the figures for the time of peak concentration (Tmax) in [7] and in [11] were 4 h and 6 h, respectively. Further, the AUC in series [9] worked out at 52 µM·h; in series [10], 213.9 µM·h. The half-life in series [1] was 38.5 h; in series [2], 79.4 h. For the same compound, the Cmax in [12] came to 21.1 µM; in [13] it was 4.6 µM.

As a reminder, the AUC(0-t) is the area under the concentration-time curve up to a stated or last time point. Regarding `CCCNC(=O)c1cn2ncnc(Nc3cc(C(=O)NC4CC4)ccc3C)c2c1C` [BMS-582949], the AUC(0-t) at 24 h is 53.3 µM·h in series [14] and 5.6 µM·h in series [17]. Moreover, the Tmax in series [15] was found to be 1.7 h; in [19], 1 h. Moreover, the results for the Cmax in [16] and in series [18] were 6.5 µM and 0.8 µM, respectively.

As to `CCCNC(=O)c1cn2ncnc(Nc3cc(C(=O)N(C(=O)OCOC(=O)[C@H](C)N)C4CC4)ccc3C)c2c1C.Cl`, the half-life in series [1] was < 0.25 h; in series [2], 3 h.

Turning to `COc1ccc(CCNC(=O)OCOP(=O)(O)O)cc1OC`, in series [5], the half-life was 1150 h.
